# Tested on: MS2 coat protein
# Assay: apparent Kd, MS2 coat protein; higher = weaker binding; RNA-MaP array; FMN 200 µM where present
# Summary of the method: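 The titrant was SNAP-549-labelled MS2 coat protein, run from 0.7 or 1.5 nM in doubling steps to 3 µM. It was applied to designs transcribed by stalled E. coli RNA polymerase on Illumina sequencing-chip clusters, without ligand first and then with constant ligand, in 100 mM Tris-HCl pH 7.5, 80 mM KCl, 4 mM MgCl2, BSA, DTT, yeast tRNA and Tween-20. The apparent Kd is the median of filtered per-cluster binding-curve fits, with green signal normalised to red-channel RNA signal and control-cluster median Fmax.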
# [1] = designed as: OFF switch for flavin mononucleotide, no ligand
# [2] = ligand present: flavin mononucleotide, designed as: OFF switch for flavin mononucleotide
# [3] = designed as: ON switch for flavin mononucleotide, no ligand
# [4] = ligand present: flavin mononucleotide, designed as: ON switch for flavin mononucleotide
Sequence,apparent Kd [1] [nM],apparent Kd [2] [nM],apparent Kd [3] [nM],apparent Kd [4] [nM]
ACAUGAGGAUGAGGAUAUUCAUACAUGAGGAUAGAAGAAGGCAUACAUGAGGAUCACCCAUGUAUACACAUGAGGAUCUCCCAU,25.5,30.5,,
GUAUUAAAGAUCCAUUUUUACAACAUGAGGAUCACCCAUGUGCAGGAUAUCGUGUGUUUUAUAUUCGAGAAGGGCAAAUUCAUU,51.8,109,,
CAGCAGUGUAAGAAGGCUGCUCCGAUAAGGAGCAGAGGAUAUUACAUGAGGAUCACCCAUGUAUGAACCAAUAGCUGAAAUAAA,9.12,85.3,,
UUGUAAACUAUCCGUACAUGAGGAUCACCCAUGUGCAAGAGCAGAAGGACGUGGCACUCGAGUACGUAGGAUAUGCAUGGAUGG,,,27.1,9.59
UGUCCAUAGCAGAAGGACAUGAAUAAACGUGAAAACAUGAGGAUCACCCAUGUAGGAUAUGCUAUGGACUAAGAGCGAAAGCUC,34.7,494,,
UGGUUGUGAGGAUAUCCAAUAUAUGACAUGAGGAUCACCCAUGUUUCCACUCGUACCUCCGGAGAAGGCACUUGGU,33.4,28.4,,
GCCAUCGCAUGAGGAUAUGCUCCGGUUUCCGGAGCAGAAGGCAUGUCGUUAGACAUGAGGAUCACCCAUGUAGUUAAGAUGGCA,,,999,41.1
GCUGUGGCAUGAGGAUAUGGUCACGUUUCGUGACCAGAAGGCAUGUCAAUAGACAUGAGGAUCACCCAUGUAGUUAACACAGCA,,,497,41.9
AAGUCACAUGAGGAUCACCCAUGUCGUAAACGAUGAGGAUAUAGGAAAAAAAAAAAAAAACUAGAAGGUAUAACAA,,,69.3,69.1
UGCGUACAAGCGGACAUGAGGAUCACCCAUGUAGUCUUAUGCGAGGAUAUCGGGAAGGAGGAUUCCGAGAAGGUGCGGUGAGCC,,,17.5,15.2
AUGUGGUGCGUAGGAUAUCAUUGAGGGUAACCCUGAGAAGGACGUGAGGACAUGAGGAUCACCCAUGUGGAUCACCCAUGUCAU,150,301,,
UUUGUUGUUGUGAGGAUAUACUGUUUGUUUUGUUUGUAGAAGGUACAUGAGGAUCACCCAUGUUGGUUGUUUUU,26.4,25.1,,
CUAGACAGAUCAGGAUAUCAUCGCAUGGUGCAUCCCUGUGAUUACAUGAGGAUCACCCAUGUGGAUGAGAAGGGAUUACUAUGU,31.9,10.7,,
CCUUCAGCGAACGAUACGAAUGGACAUGAGGAUCACCCAUGUAGAAGGACAGGAGAAUAACGGCUGUAGGAUAUACAUUUAGUG,39.9,30,,
ACAUGAGGAUCACCCAUGUGAUGAUCUUCCAUGUCAUAUUUCAGAAGGCACGCAUCUUUAAUGAGUGAGGAUAUGGAAUAUGCG,674,410,,
AGAAGGCUACAGAAGGGACACACACGGCGGGAGUCAGGAUAUGUAGAGAAAACGUUACAUGAGGAUCACCCAUGUAGACCUUCC,,,123,19.9
GCUAUCGGGUGAGGAUAUAUGGUUGUGAUUAAAAUAGAAGGCAUCUCAGAAGACAUGAGGAUCACCCAUGUAGUUAAGAUGGCA,,,63.4,46.8
UCAUGAAGGGCAGGAUAUGGACAUGAGGAUCACCCAUGUACAUGGGAUUAUAUACUAAAUUAAUACUAGAAGGGUUACAUAAAU,47.9,23.1,,
GUCGUGUGAGGAUAUGGAUCGACGCAGUGACAGUCAGCGACCUAGAAGGCACAUGAGGAUCACCCAUGUAUGUG,54.6,97.5,,
AGUAAGAUGCAGAAGGUGUUAGCUAGAGCUACGACAUGAGGAUCACCCAUGUACUAGAAAACGUACAAGGAUAUGCAUCUUACA,,,7.36,5.98
UUAUUUAGGUAGGAUAUCGAUACCAAUCCCUAUCGAGAAGGGUCUACAUGAGGAUCACCCAUGUUAGCAUGUUU,20.1,21.1,,
GGCACACAUGAGGAUCACCCAUGUGAGGAUAUGUUAGUUUCGGCCAAAGCCGAAAUUAACAGAAGGCACAUGCC,14.9,26.4,,
UAAAUUUUGUAAGGAUAUACACGAGAUUCAAGUGUAGAAGGUACUUACAUGAGGAUCACCCAUGUAUACAUGGAUCAUAGAUAU,,,305,63.9
GGAACUUAGGGAGGAUAUAGGCGACAUGAGGAUCACCCAUGUACGGAGGGCUCUUCCCGUGUUCACUAGAAGGCCCAUGUUACC,19.4,75,,
GCACGAGACUAAGGAUAUGGUGUAUCUACAUGAAACAUGAGGAUCACCCAUGUAGUAAGUAUGAUUCAGAAGGUAGAGACGUGC,,,49.7,23
CCUGCGGACAAAGGAUAUUGCGGUGGCCGGCUCAGUAAAUCUAGCCAACAUGAGGAUCACCCAUGUAAGAAGGUUGCCGUUGGU,19.1,35.1,,
UCAUACGGUGAGGAUAUCUCCGUUAAAGUAUGUAGAGAAGGCGCUACAUGAGGAUCACCCAUGUUUGUGGGCAG,392,278,,
UAGGGAGGAGGGAGGGAGACAUGAGGAUCACCCAUGUAAAGUCAGGAUAUUCUCAUAUUAUAUUAGGAGAAGGGAUACAUAUCU,47.5,13.8,,

Sequence,apparent Kd [1] [nM],apparent Kd [2] [nM],apparent Kd [3] [nM],apparent Kd [4] [nM]
UAAUAAUAAUAAUACCAGUUUACAUGAGGAUCACCCAUGUAUAAGGAUAUGCAGUGGAAUACACUGCAGAAGGUAUACAUCUGG,18.8,35.9,,
CUAUAUAAUACCUCAUGUACAUGAGGAUCACCCAUGUUAACUUAGGAUAUAUUUAUAUUAAUAGAGUAGAAGGAAGUACUAUUG,27.4,21.2,,
GCCAUGUCAGGAUAUAAGCUGUUGCCGAACGGUCAACACAAUUAGAAGGGACAUGAGGAUCACCCAUGUCCGAG,18.5,20.3,,
GGUGGACAUGAGGAUCACCCAUGUGAGGAUAUCGGCUAUCUACUCGCUGUCGGUUGCUCGAGAAGGCACAUUGU,177,171,,
AUCAGCUCGUGAGGAUAUACGUCACUGCGUCAGCAGUGUGGUAAGAUCACAUGAGGAUCACCCAUGUAGAAGGCACGAGCUGAU,66.2,837,,
UAUAUAUAGUAAGGAUAUGUAAUUAUUUCAUAAACAGAAGGUACUGACAUGAGGAUCACCCAUGUUUUAGUGUGGGCAUGUAGA,79.8,108,,
GGUCCACAUGAGGAUCACCCAUGUCAGGAUAUACACGGCACUAUAAUAAGUGCCACCCGUAGAAGGGACGCUGG,17.2,38.5,,
UGUCGGAGCAGAGGAUAUACAUGAGGAUCACCCAUGUAAUAAAGUGAAGCCUGGAAACGGGCAAUGUAGAAGGCUGCUCCGACA,11.3,87.8,,
GACUGCUGAGGAUAUACAUGAGGAUCACCCAUGUGCUUCAGUAUCGAAAGAUACAUUGGUAGAAGGUGGUAGUC,13.4,21.4,,
CCUAAGGACACAGGAUAUAGCGUGGUGGCUGGGCUCCAACGACAAGCGGCGCUAGAAGGGUGACCACAUGAGGAUCACCCAUGU,,,754,218
CCAGGCUGUGUGAGGAUAUGCUGGUCCUUGGAUCAGCAGAAGGCACAUGAGGAUCACCCAUGUGAGGAGCUUGG,20.2,98.8,,
GGCCUGCAGCUAGGAUAUGGGCGAUCACAUGAGGAUCACCCAUGUCAACAUCAAAACAAGAUUAACCAGAAGGAGCCGCGAGUU,,,26.5,211
UGAGCCUCGUGAGGAUAUACAUGAGGAUCACCCAUGUAAUAAAGUGAACGGAGGAAACUCCGAAUGUAGAAGGCACGAGGCUCA,47.9,443,,
CAGCGAUAGCUGAACAAUCUAUCUGAGGAUAUUCAUAAAACAUGAGGAUCACCCAUGUAAAAUUGGGAGAAGGCAGAUAGAUUG,,,12.6,4.69
GCAGGUCGAGGAUAUACAUGAGGAUCACCCAUGUAGAUCAACCAGCGAUAGCUGGAAUGUAGAAGGUGACCUGC,15.7,29.4,,
GCAGGUUUACGAGGAUAUGGGUGGUACGAACAUGAGGAUCACCCAUGUUUCCCAGAAGGCGUAGCCUAACAAAGAGAACAGGAG,,,418,22.2
UUUCCUGAAGGAUAUUAAGAGCCAGACAUGAGGAUCACCCAUGUUCCUACAACGAACCUCUAAGAAGGUCAGGGCU,20.9,21,,
CGAUGGCAUGUAGGAUAUCGAGCUCAAAGAGCUCGAGAAGGACAUGAGGAUCACCCAUGUCCUCACAGACAGUGAGGGCUAUCG,22.3,54.7,,
GUGGUCAGACAUGAGGAUCACCCAUGUGGAAUAAAUAAGGACUAGGAUAUGGAAUAUAGGAUAUACCAGAAGGAGUGGUUGGUG,,,56.4,60
UAGGGCGAGUUAUGUACAAGAUACAUGAGGAUCACCCAUGUGUAGGAUAUGACCCUUAUCGCUGGUCAGAAGGGCACGAGAAUC,74.1,94.2,,
GCGUAUAUAAGAUUUAUUUAACAGUCAGAAGGUGAUAAUACGACAUGAGGAUCACCCAUGUAAUUCAAGGAUAUGAUCUUACGC,,,133,65.7
GGUGCUAUGUAGAAGGCAGAUCUGAUUCAGAUCUGAGGAUAUACAUGAGGAUCACCCAUGUUAUGCACCAGCACGAGAGUGCAA,7.12,12.8,,
AGUUGGCGAGGAUAUACAUGAGGAUCACCCAUGUGAAAUAUAAGAGUGAGGAAGAAAAGUAGAAGGCGCUGACA,99.8,130,,
AAGCCCUGAGGAUAUCCCAACUCGCACAUGAGGAUCACCCAUGUCCUUCUCUGGGCUUCGGGAGAAGGCAGGUCUC,90.3,305,,
UUAAAUCAUGUAGGAUAUGCAUGGCGAAGCUACGCAGAAGGACAUGAGGAUCACCCAUGUUAUAGCUAGGCAGUUCCCUGGCAA,70.2,214,,
AGCUGGUGACAGCAUCCAUCAAAACAUGAGGAUCACCCAUGUAGAAGGCUGUACGGUUACCGUACAGAGGAUAUACAAUGAUGC,13.8,31.8,,
ACAUGAGGAUCUCCCAUGUAAAAUUAGGAUAUAUAACUGCACAUGAGGAUCACCCAUGUUUAACCGUAGAAGGGAUAAAUAAUU,,,,786
